Source: ChEMBL document CHEMBL1156597, “Structure-activity relationship of kahalalide F synthetic analogues” (J Med Chem, 2008)

How the values were obtained:
[1] = system: DU-145; assay: Cytotoxicity against human DU145 cells after 48 hrs by SRB assay; assay type: functional, cell-based; conditions: Homo sapiens, DU-145, 48 h; for CC50: read-out: LC50 (the source's name)
Summary of the method: (§1)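 Cells grown in RPMI 1640 with 10% FBS and penicillin/streptomycin at 37 °C and 5% CO₂, trypsinized, then seeded at 5 × 10³/well. After 18 h drug-free attachment, samples in DMSO/EtOH/PBS (0.5:0.5:99) were added for 48 h continuous exposure. Cells were fixed with cold TCA (1 h, 4 °C) and stained with SRB (10 min). Tris-solubilized stain read at 490 nm. Triplicate wells, mean ± SD; GI₅₀ derived.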

[2] = system: LNCaP; assay: Cytotoxicity against human LNcaP cells after 48 hrs by SRB assay; assay type: functional; conditions: for CC50: read-out: LC50 (the source's name); summary of the method: as §1
[3] = Cytotoxicity against human IGROV cells after 48 hrs by SRB assay; assay type: functional; conditions: for CC50: read-out: LC50 (the source's name); summary of the method: as §1
[4] = Cytotoxicity against human IGROV-ET cells after 48 hrs by SRB assay; assay type: functional; conditions: for CC50: read-out: LC50 (the source's name); summary of the method: as §1
[5] = system: SK-MEL-28; assay: Cytotoxicity against human SK-MEL-28 cells after 48 hrs by SRB assay; assay type: functional, cell-based; conditions: Homo sapiens, SK-MEL-28, 48 h; for GI50: read-out: GI50; for CC50: read-out: LC50 (the source's name); summary of the method: as §1
[6] = system: A549; assay: Cytotoxicity against human A549 cells after 48 hrs by SRB assay; assay type: functional, cell-based; conditions: Homo sapiens, A549, 48 h; for GI50: read-out: GI50; summary of the method: as §1
[7] = system: K562; assay: Cytotoxicity against human K562 cells after 48 hrs by SRB assay; assay type: functional; conditions: K562, 48 h; for CC50: read-out: LC50 (the source's name); summary of the method: as §1
[8] = system: PANC-1; assay: Cytotoxicity against human PANC1 cells after 48 hrs by SRB assay; assay type: functional; conditions: PANC-1, 48 h; for CC50: read-out: LC50 (the source's name); summary of the method: as §1
[9] = system: HT-29; assay: Cytotoxicity against human HT29 cells after 48 hrs by SRB assay; assay type: functional, cell-based; conditions: Homo sapiens, HT-29, 48 h; for CC50: read-out: LC50 (the source's name); summary of the method: as §1
[10] = system: LoVo; assay: Cytotoxicity against human LoVo cells after 48 hrs by SRB assay; assay type: functional; conditions: for CC50: read-out: LC50 (the source's name)
[11] = system: LoVo; assay: Cytotoxicity against human doxorubicin resistant LoVo cells after 48 hrs by SRB assay; assay type: functional; conditions: for CC50: read-out: LC50 (the source's name); summary of the method: as §1
[12] = system: HeLa; assay: Cytotoxicity against human HeLa cells after 48 hrs by SRB assay; assay type: functional; conditions: for CC50: read-out: LC50 (the source's name); summary of the method: as §1
[13] = Cytotoxicity against human HeLa-APL cells after 48 hrs by SRB assay; assay type: functional; summary of the method: as §1

SMILES | CC50 [1] | CC50 [2] | CC50 [3] | GI50 [4] | GI50 ([4]; read-out: GI50) | CC50 [4] | TGI [5] | GI50 [5] | CC50 [5] | LC50 [6] | CC50 [7] | CC50 [8] | CC50 [9] | GI50 [10] | TGI [10] | CC50 [10] | GI50 [11] | CC50 [11] | CC50 [12] | LC50 (concentration giving 50% net cell kill) [13] | also measured
C/C=C1\NC(=O)[C@H](Cc2ccccc2)NC(=O)[C@@H](C(C)C)NC(=O)[C@@H]([C@H](C)CC)NC(=O)[C@H](NC(=O)[C@H](NC(=O)[C@H](CCCN)NC(=O)[C@H]2CCCCN2C(=O)[C@H](NC(=O)[C@@H](NC(=O)[C@@H](NC(=O)[C@H](NC(=O)CC[C@@H](C)CC)C(C)C)[C@@H](C)O)C(C)C)C(C)C)[C@H](C)CC)[C@H](C)OC(=O)[C@H](C(C)C)NC1=O | 1.3 µM | 1.31 µM | 0.487 µM | 0.632 µM | 0.894 µM | 0.483 µM | 1.47 µM | 1.59 µM | 1.36 µM | 6.72 µM | 2.16 µM | 2.02 µM | 0.447 µM | 2.25 µM | 2.34 µM | 0.678 µM | 1.22 µM | 1.7 µM | 1.08 µM | 0.978 µM | GI50 [3]: 0.786 µM; GI50 ([3]; read-out: GI50): 1.39 µM; TGI [6]: 8.7 µM; GI50 [6]: 8 µM; TGI [11]: 1.82 µM; GI50 [12]: 3.08 µM; TGI [12]: 2.66 µM; GI50 [13]: 1.51 µM; TGI [13]: 1.45 µM
C/C=C1\NC(=O)[C@H](Cc2ccccc2)NC(=O)[C@@H](C(C)C)NC(=O)[C@@H]([C@@H](C)CC)NC(=O)[C@H](NC(=O)[C@H](NC(=O)[C@H](CCCN)NC(=O)[C@H]2CCCN2C(=O)[C@H](NC(=O)[C@@H](NC(=O)[C@@H](NC(=O)[C@H](NC(=O)CCCC(C)C)[C@@H](C)O)[C@@H](C)O)C(C)C)C(C)C)[C@@H](C)CC)[C@@H](C)OC(=O)[C@H](C(C)C)NC1=O | 9.29 µM | 1.14 µM | 0.582 µM | 0.231 µM | 1 µM | 0.257 µM | 1.16 µM | 1.22 µM | 1.1 µM | 1.03 µM | 2.37 µM | 2.81 µM | 0.575 µM | 0.367 µM | 0.727 µM | 0.896 µM | 0.325 µM | 0.331 µM | 1.02 µM | 0.977 µM | TGI [1]: 1.15 µM; GI50 ([1]; read-out: GI50): 1.47 µM; GI50 [2]: 1.95 µM; TGI [2]: 2.58 µM; GI50 [3]: 0.909 µM; GI50 ([3]; read-out: GI50): 1.17 µM; TGI [6]: 1.26 µM; GI50 [6]: 1.55 µM; GI50 [8]: 3.91 µM; TGI [8]: 5.26 µM; GI50 [9]: 1.06 µM; TGI [9]: 0.886 µM; TGI [11]: 0.327 µM; GI50 [13]: 1.04 µM; TGI [13]: 1.52 µM
C/C=C1\NC(=O)[C@H](Cc2ccccc2)NC(=O)[C@@H](C(C)C)NC(=O)[C@@H]([C@H](C)CC)NC(=O)[C@H](NC(=O)[C@H](NC(=O)[C@H](CCCN)NC(=O)[C@H]2CCCN2C(=O)[C@H](NC(=O)[C@@H](NC(=O)[C@@H](NC(=O)[C@@H](CC(C)C)NC(=O)CCCC(C)C)[C@@H](C)O)C(C)C)C(C)C)[C@H](C)CC)[C@H](C)OC(=O)[C@H](C(C)C)NC1=O | 0.889 µM | 1.13 µM | 5.64 µM | 0.298 µM | 1.31 µM | 0.365 µM | 1.07 µM | 1.09 µM | 1.06 µM | 1.08 µM | 2.18 µM | 2.79 µM | 0.509 µM | 0.608 µM | 0.842 µM | 0.856 µM | 0.325 µM | 3.37 µM | 0.955 µM | 0.948 µM | TGI [1]: 1.07 µM; GI50 ([1]; read-out: GI50): 1.34 µM; GI50 [2]: 1.79 µM; TGI [2]: 2.55 µM; GI50 [3]: 0.845 µM; GI50 ([3]; read-out: GI50): 1.05 µM; GI50 [7]: 2.72 µM; TGI [7]: 2.43 µM; GI50 [8]: 2.91 µM; TGI [8]: 5.21 µM; GI50 [9]: 0.661 µM; TGI [9]: 0.728 µM; TGI [11]: 0.329 µM; GI50 [13]: 1 µM; TGI [13]: 1.46 µM
C/C=C1\NC(=O)[C@H](Cc2ccccc2)NC(=O)[C@@H](C(C)C)NC(=O)[C@@H]([C@H](C)CC)NC(=O)[C@H](NC(=O)[C@H](NC(=O)[C@H](CCCN)NC(=O)[C@H]2CCCN2C(=O)[C@H](NC(=O)[C@@H](NC(=O)[C@@H](NC(=O)[C@@H](NC(=O)CCCC(C)C)C(C)C)[C@@H](C)O)C(C)C)C(C)C)[C@H](C)CC)[C@H](C)OC(=O)[C@H](C(C)C)NC1=O | 0.842 µM | 0.967 µM | 0.668 µM | 0.529 µM | 2.89 µM | 0.527 µM | 1.03 µM | 1 µM | 1.06 µM | 1.04 µM | 0.153 µM | 1.59 µM | 0.501 µM | 1.3 µM | 3.25 µM | 2.09 µM | 1.76 µM | 2.88 µM | 1.02 µM | 0.969 µM | GI50 [1]: 0.771 µM; GI50 ([1]; read-out: GI50): 0.549 µM; GI50 [2]: 0.853 µM; TGI [2]: 0.911 µM; TGI [6]: 1.18 µM; GI50 [6]: 1.33 µM; GI50 [8]: 1.51 µM; TGI [8]: 1.56 µM; GI50 [9]: 0.635 µM; TGI [9]: 0.728 µM; TGI [11]: 2.25 µM; GI50 [13]: 1.04 µM; TGI [13]: 1.51 µM
C/C=C1\NC(=O)[C@H](Cc2ccccc2)NC(=O)[C@@H](C(C)C)NC(=O)[C@@H]([C@H](C)CC)NC(=O)[C@H](NC(=O)[C@H](NC(=O)[C@H](CCCN)NC(=O)[C@H]2CCCN2C(=O)[C@H](NC(=O)[C@@H](NC(=O)[C@@H](NC(=O)[C@H]2CCCN2C(=O)CCCC(C)C)[C@@H](C)O)C(C)C)C(C)C)[C@H](C)CC)[C@H](C)OC(=O)[C@H](C(C)C)NC1=O | 1.16 µM | 1.06 µM | 0.768 µM | 0.608 µM | 4.7 µM | 0.426 µM | 1.24 µM | 1.05 µM | 1.14 µM | 1.24 µM | 1.8 µM | 2.82 µM | 1.14 µM | – | – | 1.5 µM | 3.51 µM | 3.27 µM | 1.09 µM | 1.01 µM | GI50 [2]: 1.16 µM; TGI [2]: 1.11 µM; GI50 [7]: 1.31 µM; TGI [7]: 1.53 µM; GI50 [8]: 2.75 µM; TGI [8]: 3.8 µM; TGI [11]: 3.37 µM; GI50 [13]: 1.18 µM; TGI [13]: 1.65 µM
C/C=C1\NC(=O)[C@H](Cc2ccccc2)NC(=O)[C@@H](C(C)C)NC(=O)[C@@H]([C@H](C)CC)NC(=O)[C@H](NC(=O)[C@H](NC(=O)[C@H](CCCN)NC(=O)[C@H]2Cc3ccccc3CN2C(=O)[C@H](NC(=O)[C@@H](NC(=O)[C@@H](NC(=O)[C@H](NC(=O)CC[C@@H](C)CC)C(C)C)[C@@H](C)O)C(C)C)C(C)C)[C@H](C)CC)[C@H](C)OC(=O)[C@H](C(C)C)NC1=O | 1.37 µM | 1.51 µM | 0.464 µM | 0.779 µM | 1.06 µM | 0.527 µM | 3.11 µM | 3.63 µM | 1.56 µM | 6.5 µM | 2.1 µM | 1.95 µM | 0.426 µM | 2.62 µM | 2.54 µM | 0.685 µM | 2.29 µM | 1.74 µM | 1.05 µM | 0.947 µM | TGI [1]: 2.28 µM; GI50 ([1]; read-out: GI50): 2.39 µM; GI50 [3]: 0.806 µM; GI50 ([3]; read-out: GI50): 1.52 µM; TGI [6]: 1.54 µM; GI50 [6]: 1.43 µM; TGI [11]: 2.49 µM
C/C=C1\NC(=O)[C@H](Cc2ccccc2)NC(=O)[C@@H](C(C)C)NC(=O)[C@@H]([C@H](C)CC)NC(=O)[C@H](NC(=O)[C@H](NC(=O)[C@H](CCCN)NC(=O)[C@@H]2CC[C@H](c3ccccc3)N2C(=O)[C@H](NC(=O)[C@@H](NC(=O)[C@@H](NC(=O)[C@H](NC(=O)CC[C@@H](C)CC)C(C)C)[C@@H](C)O)C(C)C)C(C)C)[C@H](C)CC)[C@H](C)OC(=O)[C@H](C(C)C)NC1=O | 1.36 µM | 1.55 µM | 0.499 µM | – | – | 5.22 µM | – | – | 1.54 µM | 6.44 µM | 2.08 µM | 1.94 µM | 0.643 µM | 7.33 µM | 6.17 µM | 0.756 µM | – | 1.78 µM | 1.04 µM | 0.938 µM | –
